IMP-1 inh: inhibitors of Pseudomonas aeruginosa IMP-1 metallo-beta-lactamase; purified IMP-1, nitrocefin hydrolysis, epi-absorbance fluorescence; inhibition, % at 5.6 µM; hit rate 0.45% among 290,000; AID 1556;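 active = inhibition above the mean plus 3 SD of all compounds in the same screening run, cut at about 4.5% in these data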;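 note: 0% = IMP-1 with DMSO and 100% = DMSO wells lacking enzyme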
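Test system: recombinant IMP-1 enzyme, purified / Medium: HEPES buffer pH 7.1 with ZnSO4 and Brij 35 / Doses: single dose, 5.6 µM / Times: 25 °C, 15 min preincubation, 25 min reaction / Detection: Epi-absorbance via hydrolysed-nitrocefin quenching of white-plate fluorescence, 480/530 nm, EDTA stop / Evaluation: percent inhibition from optical density relative to buffer-blank wells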
VIM-2 inh: blocks Pseudomonas aeruginosa VIM-2 metallo-beta-lactamase. purified VIM-2, nitrocefin hydrolysis, epi-absorbance fluorescence. inhibition, % at 5.6 µM. hit rate 0.89% among 290,000. AID 1527;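 active = inhibition above the mean of all tested compounds plus 3 SD, cutoff set per screening run, cut at about 7.5% in these data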;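 note: red hydrolysis product quenches plate fluorescence so inhibitors raise well fluorescence; 0% = enzyme with DMSO and 100% = DMSO without enzyme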
aSyn UTR inh: MLPCN primary screen, SNCA 5' untranslated region; alpha-synuclein 5'UTR reporter, inhibitor activity; inhibition, % (tested at 7.5 µM); hit rate 0.82% among 300,000; AID 1813; in the data active = inhibition above about 60%;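 note: H4 neuroglioblastoma cells stably carrying SNCA 5'UTR luciferase fusion; 0% = DMSO wells and 100% = positive control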
Mdm2 MdmX PPI: inhibitors of human Mdm2/MdmX interaction; inhibition, % at 8 µM; O15151+Q00987; SaOS-2 split-luciferase Mdm2/MdmX complementation, luminescence; hit rate 3% among 330,000;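 active = inhibition of at least 50% at 8 µM in the primary screen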
Target sequence (O15151 whole entry, looked up): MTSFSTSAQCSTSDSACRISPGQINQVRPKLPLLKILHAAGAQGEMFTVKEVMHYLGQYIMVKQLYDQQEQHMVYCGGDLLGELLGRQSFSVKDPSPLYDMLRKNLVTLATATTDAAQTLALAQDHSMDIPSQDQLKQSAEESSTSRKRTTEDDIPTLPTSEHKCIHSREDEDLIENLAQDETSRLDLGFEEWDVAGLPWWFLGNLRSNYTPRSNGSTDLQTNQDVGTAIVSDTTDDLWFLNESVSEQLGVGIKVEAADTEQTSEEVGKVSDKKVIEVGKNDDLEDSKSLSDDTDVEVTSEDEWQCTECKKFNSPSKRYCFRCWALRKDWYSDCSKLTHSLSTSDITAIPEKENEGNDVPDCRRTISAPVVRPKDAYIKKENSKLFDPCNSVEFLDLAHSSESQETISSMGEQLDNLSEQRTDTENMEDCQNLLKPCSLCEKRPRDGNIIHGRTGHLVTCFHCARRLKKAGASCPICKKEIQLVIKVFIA
Target sequence (Q00987 whole entry, looked up): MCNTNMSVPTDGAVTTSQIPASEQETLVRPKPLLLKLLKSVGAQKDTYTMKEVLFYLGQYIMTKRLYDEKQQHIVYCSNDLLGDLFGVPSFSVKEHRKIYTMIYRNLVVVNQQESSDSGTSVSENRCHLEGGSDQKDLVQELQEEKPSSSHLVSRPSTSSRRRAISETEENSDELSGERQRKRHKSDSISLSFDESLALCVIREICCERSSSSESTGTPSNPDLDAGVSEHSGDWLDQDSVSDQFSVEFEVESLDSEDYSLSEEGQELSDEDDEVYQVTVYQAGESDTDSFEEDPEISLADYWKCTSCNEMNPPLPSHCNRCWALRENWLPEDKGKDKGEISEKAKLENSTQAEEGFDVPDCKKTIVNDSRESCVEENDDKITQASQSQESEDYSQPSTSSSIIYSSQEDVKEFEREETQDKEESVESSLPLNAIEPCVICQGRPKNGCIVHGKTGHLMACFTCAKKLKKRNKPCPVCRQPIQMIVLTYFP
Jurkat NFkB inh: inhibitors of the PMA/ionomycin-induced NF-kB reporter in Jurkat cells. hit rate 0.53% among 330,000. PMA/ionomycin-induced NF-kB luciferase reporter, luminescence. inhibition, % at 4 µM. AID 435003; in the data active = inhibition above about 50%
697 NFkB inh: lowers PMA/ionomycin-induced NF-kB signal in 697 B cells. 697 B-cell NF-kB luciferase reporter, 16 h. inhibition, % at 4 µM. hit rate 0.33% among 330,000. AID 435022; in the data active = inhibition above about 35%
697 NFkB conf: lowers PMA/ionomycin-induced NF-kB signal in 697 B cells | 697 B-cell NF-kB luciferase, 16 h | AID 449746 | inhibition, % at 4 µM | hit rate 35% among 2,000 | shares compounds with 697 NFkB inh; in the data active = inhibition mostly above about 28%, no sharp cut-off; inactive = mostly below about 22%
An asterisk follows results filed as active; i = inactive; / = not tested or not shown. An excerpt weighted towards active compounds, which were near 4.7% of everything screened.

SMILES | IMP-1 inh | VIM-2 inh | aSyn UTR inh | Mdm2 MdmX PPI | Jurkat NFkB inh | 697 NFkB inh | 697 NFkB conf
CCOCCCNCC(=O)Nc1ccc(S(=O)(=O)NC(C)CC)cc1 (configuration not stated) | -2.9 | -2.5 | 18.3 | 12.4 | 5.1 | 1.2 | /
NC(=O)COc1cccc(/C=N/NC(=O)c2ccc(-n3cccc3)cc2)c1 | 0.4 | 0.7 | 16.4 | 11.6 | 10.2 | 51.8* | -7.2
COc1ccc2nc(NC(=O)c3ccccc3O)sc2c1 | 0.4 | 1.9 | -16.9 | -157.5 | -70.0 | -308.8 | -223.8
COc1ccc(OC)c(-c2csc(NC(=O)CN3C(=O)C4CCCCC4C3=O)n2)c1 (configuration not stated) | / | / | -18.1 | -1.9 | -9.2 | -5.9 | /
COc1ccc(/C=C2\SC(N3CCCCC3)=NC2=O)cc1OC | -2.4 | 0.0 | -0.5 | 22.8 | -13.2 | -1.2 | /
Cc1cccc(NC(=O)c2cnn(-c3ccc(F)cc3)c2C2CCNCC2)c1C | -0.8 | -2.0 | -3.3 | 26.5 | -2.2 | 4.0 | /
CCC(C)N1C(=O)/C(=C/c2c(NCCCOC(C)C)nc3c(C)cccn3c2=O)SC1=S (configuration not stated) | -0.6 | -0.3 | / | 23.1 | 13.2 | 38.3* | 33.9*
CCC(=O)Nc1nnc(Sc2ccc(N(C)C)cc2)s1 | -0.6 | -0.5 | 10.4 | 15.6 | -6.8 | -3.7 | /
CC(=O)N1CCN(c2ccccc2NC(=O)c2cc3ccccc3o2)CC1 | 1.3 | 2.5 | -1.9 | 5.7 | -10.4 | 1.5 | /
Cc1ccc(C(=O)O)cc1N1C(=O)c2cccc3cc(Br)cc(c23)C1=O | -1.1 | -1.4 | -15.7 | 25.5 | 4.5 | 30.4 | /
Cc1ccc(NC(=O)c2ccc(CNc3c(N4CCC(C)CC4)c(=O)c3=O)cc2)cc1 | -3.6 | -1.9 | 22.0 | 21.9 | 16.4 | 50.0* | 15.5
Cc1cnc(NC(=O)CSc2ccc(Cl)cc2)s1 | -2.0 | -1.6 | -10.8 | 13.6 | -6.7 | 9.5 | /
O=C(C1=C(O)C(=O)N(Cc2cccnc2)C1c1cccc(Oc2ccccc2)c1)c1ccco1 (configuration not stated) | / | / | / | 9.4 | -0.6 | 5.3 | /
COc1cc(C(=O)Nc2cc(C)c(OCC(=O)N3CCOCC3)c(C)c2)cc(OC)c1OC | -4.2 | -3.8 | 3.3 | 28.6 | 4.7 | 35.7* | 32.5*
COc1ccc(-c2nn(C)c3sc(C(=O)N4CCOCC4)cc23)cc1OC | -2.1 | 2.9 | 7.8 | 17.1 | 15.9 | 36.8* | 3.7
COc1ccc(C(=O)Nc2ccnn2C2CCN(C(=O)c3cccnc3)CC2)cc1 | -4.0 | -1.9 | -4.2 | 16.4 | -15.6 | 15.2 | /
CCCN(C1CCS(=O)(=O)C1)S(=O)(=O)c1cc(OC)ccc1OC (configuration not stated) | / | / | / | -10.1 | -4.4 | -19.8 | /
CCn1c(=O)c2cc(C(=O)NCc3cccs3)sc2c2ccccc21 | -1.1 | -0.8 | / | 38.5 | -8.3 | 38.9* | 36.2*
Cc1onc(-c2ccccc2)c1NC(=O)N(CCC#N)Cc1ccccc1 | -1.2 | -1.8 | -11.8 | -7.7 | -15.7 | -54.7 | /
CCOc1ccc(NC(=O)C2CCN(S(=O)(=O)CC)CC2)cc1 | -3.9 | -3.6 | 12.4 | 16.6 | -4.1 | 7.3 | /
CN(C(=O)CO/N=C/c1ccc(Cl)cc1)c1ccccc1 | -2.6 | -3.0 | 8.2 | 11.9 | 5.1 | 22.6 | /
CNC(=O)C(=O)NCCN1CCN(C(=O)c2ccc([N+](=O)[O-])cc2)CC1 | -1.9 | -3.5 | 3.7 | -3.7 | 9.7 | 35.1* | 14.7
O=C(COC(=O)/C=C/c1cccc(C(F)(F)F)c1)NCc1cccs1 | / | / | / | -11.4 | -12.7 | -25.4 | /
CSCC[C@H](NC(=O)Nc1ccc(OC(F)(F)F)cc1)C(=O)O | -2.9 | -2.2 | 0.6 | 2.6 | 4.4 | 17.0 | /
CCN(CC)c1ccc(/C=N/N=C(c2ccccc2)c2ccccc2)c(O)c1 | -2.6 | -1.9 | 20.9 | 7.2 | 9.0 | 35.4* | 26.6*
SMILES | IMP-1 inh | VIM-2 inh | aSyn UTR inh | Mdm2 MdmX PPI | Jurkat NFkB inh | 697 NFkB inh | 697 NFkB conf
Cc1c(CCOC(=O)c2cc([N+](=O)[O-])cc([N+](=O)[O-])c2)sc[n+]1CC(=O)c1ccccc1 | -1.0 | -1.6 | -32.8 | 22.5 | 5.2 | -9.2 | /
COc1ccc(N(CC(=O)N2CCN(c3ccc(Cl)cc3)CC2)S(=O)(=O)c2c(C)n[nH]c2C)cc1 | -2.6 | -2.3 | 28.2 | 16.7 | 13.6 | 36.6* | 31.6*
Cc1ccccc1NC(=O)/C(C#N)=C\c1cc(C)n(-c2ccc(C(=O)O)cc2)c1C | -0.6 | 0.3 | 4.1 | -4.7 | 4.9 | 39.7* | 2.6
O=C(CCl)Nc1ccccc1Sc1ccccc1 | -1.7 | -4.9 | -21.8 | 13.1 | 17.3 | 41.0* | 34.1*
O=C(c1ccc(N2CCCC2)c([N+](=O)[O-])c1)N1CCN(S(=O)(=O)c2ccccc2)CC1 | / | / | / | 8.3 | 11.0 | 11.9 | /
O=C1N/C(=C\c2ccc(O)cc2)C(O)=C1C=NCc1ccccc1 | -1.9 | -1.9 | 13.1 | 10.1 | 20.5 | 37.3* | 16.6
CN(Cc1ccccc1)C(=O)c1cccc(NC(=O)Cc2cccc([N+](=O)[O-])c2)c1 | / | / | / | 24.3 | 8.8 | 7.7 | /
CCCCNC(=O)c1cc2c(=O)n(CC)c3ccccc3c2s1 | -1.3 | 6.0 | -29.7 | 33.5 | 6.9 | 23.9 | /
Cc1cc(Cl)ccc1OCC(=O)Nc1cccnc1 | -2.1 | -3.7 | -107.6 | -8.9 | -17.1 | 11.7 | /
CN(C)c1cc[n+](Cc2c(Cl)cccc2Cl)cc1 | -2.4 | 1.1 | 7.5 | 16.4 | 47.0 | 45.4* | 38.5*
Cc1cccc(C(=O)NCC(=O)OCC(=O)N(C)CC(=O)Nc2ccc(F)cc2)c1 | / | / | -2.1 | -4.7 | 1.3 | 9.3 | /
Cc1ccc(NC(=O)Nc2ccc3c(c2)nc(C)n3C)cc1 | -0.1 | -0.7 | -44.4 | -87.7 | -116.6 | -114.7 | /
Cc1ccc(-c2ccc(/C=N/n3cnnc3)o2)cc1 | -2.3 | -1.1 | 27.1 | -20.0 | -14.1 | -39.8 | /
COc1ccc(C(=O)Nc2nc3ccccc3s2)cc1 | -0.6 | -1.2 | 67.1* | 9.9 | -139.8 | -373.2 | -419.4
Nc1nc(NCCCN2CCOCC2)nc(Nc2ccc(Cl)cc2)c1[N+](=O)[O-] | -2.6 | 6.9 | 46.0 | 15.0 | 2.8 | -34.2 | /
Cc1cc(C)c(CN2CCN(C(=O)Cn3cnc4c(NCc5ccccc5)ncnc43)CC2)c(C)c1 | / | / | / | 28.5 | / | 73.6* | 82.2*
CC(=O)c1sc(NC(=O)c2ccc(C)c(C)c2)nc1C | -4.9 | -4.2 | -86.3 | -196.3 | -117.8 | -138.0 | /
CCCCSc1nc2sc3c(c2c(=O)[nH]1)CCC3 | -3.0 | -2.7 | 0.7 | 1.7 | 1.5 | -7.8 | /
O=[N+]([O-])c1ccccc1NC1CCN(Cc2ccccc2)CC1 | -3.1 | -0.5 | -3.5 | 2.8 | -9.7 | -6.6 | /
COc1cc(/C=N/n2c(=S)[nH]nc(C)c2=O)cc([N+](=O)[O-])c1O | -3.9 | -2.2 | 4.2 | -7.8 | -5.9 | 4.5 | /
Cc1ccc(-c2nnc3n2N=C(c2ccc(Br)cc2)CS3)cc1 | -3.4 | -3.1 | 26.3 | 14.3 | 13.2 | 29.5 | /
COc1ccc(-c2cc(C(=O)Nc3ccc4c(c3)OCO4)no2)cc1 | -2.6 | -2.1 | -17.9 | 1.2 | 8.6 | 18.5 | /

Compound activity as filed in PubChem BioAssay.
